Key:
Progesterone receptor = biological target: T1, Progesterone receptor (Homo sapiens, UniProt P06401); assay: Binding affinity to progesterone receptor by fluorescence polarization assay
T1 sequence (P06401 whole entry): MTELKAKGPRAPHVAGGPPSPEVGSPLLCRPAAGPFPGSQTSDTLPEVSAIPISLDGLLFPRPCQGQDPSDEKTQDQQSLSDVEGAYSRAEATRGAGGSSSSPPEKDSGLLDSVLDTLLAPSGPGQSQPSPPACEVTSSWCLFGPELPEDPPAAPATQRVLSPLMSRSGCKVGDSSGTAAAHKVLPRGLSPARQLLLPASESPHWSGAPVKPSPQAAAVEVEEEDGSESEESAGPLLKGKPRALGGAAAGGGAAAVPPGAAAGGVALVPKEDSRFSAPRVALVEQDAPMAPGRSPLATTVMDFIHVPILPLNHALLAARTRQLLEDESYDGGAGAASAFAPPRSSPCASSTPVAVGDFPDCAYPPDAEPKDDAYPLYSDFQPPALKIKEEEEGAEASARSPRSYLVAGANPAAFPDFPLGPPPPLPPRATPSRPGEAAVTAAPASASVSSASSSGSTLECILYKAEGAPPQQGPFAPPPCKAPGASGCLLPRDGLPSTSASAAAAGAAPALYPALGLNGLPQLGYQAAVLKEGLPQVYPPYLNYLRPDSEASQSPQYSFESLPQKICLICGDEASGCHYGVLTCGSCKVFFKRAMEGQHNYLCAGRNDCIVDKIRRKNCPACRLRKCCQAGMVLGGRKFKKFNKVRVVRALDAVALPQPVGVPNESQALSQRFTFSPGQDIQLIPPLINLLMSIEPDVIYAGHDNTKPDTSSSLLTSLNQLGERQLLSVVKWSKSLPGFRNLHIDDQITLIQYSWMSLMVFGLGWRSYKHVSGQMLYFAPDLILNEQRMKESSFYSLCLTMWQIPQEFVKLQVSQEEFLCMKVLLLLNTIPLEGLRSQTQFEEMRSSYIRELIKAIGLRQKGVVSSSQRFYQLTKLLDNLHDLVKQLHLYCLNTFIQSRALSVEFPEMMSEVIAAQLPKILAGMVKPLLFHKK
Summary of the method: (§1)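 Fluorescence polarization competition of test compound against a fluorescently labelled ligand for binding to full-length receptor or its ligand-binding domain.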

[1] = biological target: T2, Mineralocorticoid receptor (Homo sapiens, UniProt P08235); assay: Agonist activity at mineralocorticoid receptor in human A549 cells; assay type: functional, cell-based
T2 sequence (P08235 whole entry): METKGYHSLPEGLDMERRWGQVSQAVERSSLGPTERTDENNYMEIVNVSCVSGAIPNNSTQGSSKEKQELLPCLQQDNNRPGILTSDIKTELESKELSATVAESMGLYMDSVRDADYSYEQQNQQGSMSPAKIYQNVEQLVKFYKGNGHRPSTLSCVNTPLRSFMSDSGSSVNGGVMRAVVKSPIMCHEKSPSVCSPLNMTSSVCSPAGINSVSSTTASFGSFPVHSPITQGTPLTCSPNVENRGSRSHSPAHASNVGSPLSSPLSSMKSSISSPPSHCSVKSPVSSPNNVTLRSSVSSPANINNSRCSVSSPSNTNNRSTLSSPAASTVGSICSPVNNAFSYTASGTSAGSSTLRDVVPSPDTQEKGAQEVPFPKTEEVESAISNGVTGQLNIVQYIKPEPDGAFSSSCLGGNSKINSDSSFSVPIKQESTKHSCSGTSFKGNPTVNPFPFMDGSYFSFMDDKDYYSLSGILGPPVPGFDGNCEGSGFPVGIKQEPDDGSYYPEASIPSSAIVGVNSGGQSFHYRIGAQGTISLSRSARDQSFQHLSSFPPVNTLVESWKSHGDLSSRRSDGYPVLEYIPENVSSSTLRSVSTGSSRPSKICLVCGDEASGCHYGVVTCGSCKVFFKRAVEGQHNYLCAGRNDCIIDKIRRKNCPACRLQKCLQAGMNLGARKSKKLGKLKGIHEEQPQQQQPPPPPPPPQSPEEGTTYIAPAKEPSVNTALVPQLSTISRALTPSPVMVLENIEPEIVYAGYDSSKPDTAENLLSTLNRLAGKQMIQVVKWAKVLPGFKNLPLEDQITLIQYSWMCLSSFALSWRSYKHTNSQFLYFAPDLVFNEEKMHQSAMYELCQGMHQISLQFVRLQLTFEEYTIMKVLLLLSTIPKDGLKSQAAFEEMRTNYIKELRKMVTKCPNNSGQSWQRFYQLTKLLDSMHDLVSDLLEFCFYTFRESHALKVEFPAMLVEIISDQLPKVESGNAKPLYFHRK

Estrogen receptor = biological target: T3, Estrogen receptor (Homo sapiens, UniProt P03372); assay: Binding affinity to ERalpha by fluorescence polarization assay; summary of the method: as §1
T3 sequence (P03372 whole entry): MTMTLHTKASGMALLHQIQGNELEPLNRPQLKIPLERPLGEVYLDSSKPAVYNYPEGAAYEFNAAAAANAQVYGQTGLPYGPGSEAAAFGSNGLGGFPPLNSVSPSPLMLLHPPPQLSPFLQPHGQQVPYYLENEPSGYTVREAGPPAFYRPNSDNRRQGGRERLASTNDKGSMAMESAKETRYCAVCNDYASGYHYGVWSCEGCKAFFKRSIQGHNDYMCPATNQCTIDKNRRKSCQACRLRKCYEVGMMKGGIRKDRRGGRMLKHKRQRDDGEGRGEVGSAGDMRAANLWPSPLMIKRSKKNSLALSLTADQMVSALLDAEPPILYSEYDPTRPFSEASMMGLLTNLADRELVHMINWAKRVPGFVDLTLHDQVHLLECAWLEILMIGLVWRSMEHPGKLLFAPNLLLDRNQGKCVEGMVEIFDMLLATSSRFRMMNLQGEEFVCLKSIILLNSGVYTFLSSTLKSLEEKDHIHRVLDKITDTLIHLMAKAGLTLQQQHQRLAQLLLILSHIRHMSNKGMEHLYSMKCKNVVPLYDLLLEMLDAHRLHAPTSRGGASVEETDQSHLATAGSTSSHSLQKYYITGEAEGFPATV

Androgen receptor = biological target: T4, Androgen receptor (Homo sapiens, UniProt P10275); assay: Binding affinity to androgen receptor by fluorescence polarization assay; summary of the method: as §1
T4 sequence (P10275 whole entry): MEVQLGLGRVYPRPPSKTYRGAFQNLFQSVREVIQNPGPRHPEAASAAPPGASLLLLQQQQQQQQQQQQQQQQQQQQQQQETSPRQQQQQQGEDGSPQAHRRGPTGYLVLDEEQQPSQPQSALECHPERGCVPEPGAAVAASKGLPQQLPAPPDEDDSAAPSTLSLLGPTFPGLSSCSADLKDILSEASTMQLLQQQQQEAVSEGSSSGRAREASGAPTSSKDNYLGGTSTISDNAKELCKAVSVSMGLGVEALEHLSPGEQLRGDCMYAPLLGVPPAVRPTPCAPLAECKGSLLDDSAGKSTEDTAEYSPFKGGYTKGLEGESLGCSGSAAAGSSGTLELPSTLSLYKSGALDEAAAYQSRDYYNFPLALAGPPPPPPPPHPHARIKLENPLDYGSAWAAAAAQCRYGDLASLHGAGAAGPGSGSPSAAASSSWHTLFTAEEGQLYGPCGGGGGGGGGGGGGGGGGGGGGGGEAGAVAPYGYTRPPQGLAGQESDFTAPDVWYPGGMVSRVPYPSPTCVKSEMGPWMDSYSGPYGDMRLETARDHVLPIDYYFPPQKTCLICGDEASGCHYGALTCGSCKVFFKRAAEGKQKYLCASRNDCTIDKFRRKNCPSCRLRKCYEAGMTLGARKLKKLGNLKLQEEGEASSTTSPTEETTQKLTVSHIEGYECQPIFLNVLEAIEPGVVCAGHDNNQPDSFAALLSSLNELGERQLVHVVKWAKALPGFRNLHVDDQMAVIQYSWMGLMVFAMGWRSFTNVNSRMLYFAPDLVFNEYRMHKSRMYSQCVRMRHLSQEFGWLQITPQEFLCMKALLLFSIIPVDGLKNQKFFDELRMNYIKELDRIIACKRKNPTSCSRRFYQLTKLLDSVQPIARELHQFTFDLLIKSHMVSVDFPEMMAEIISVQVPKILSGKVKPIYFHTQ

Rattus norvegicus [2] = assay: Antiinflammatory activity against carrageenan-induced paw edema Sprague-Dawley rat model assessed as inhibition of hind paw swelling at 30 mg/kg, po measured after 5 hrs post carrageenan challenge; assay type: functional
Summary of the method: (§2)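 Male SD rats, fasted overnight plus up to 6 h more. Baseline hind paw volume taken by water plethysmometer. A single oral dose was given in a biologically acceptable medium. 2 h later, under anaesthesia, 1% carrageenan in PBS was injected subcutaneously into both hind paws. Volume was read 3 h post challenge, and swelling was taken as post-challenge minus baseline.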

Rattus norvegicus [3] = assay: Toxicity in Sprague-Dawley rat assessed as induction of TAT activity in liver homogenates at 30 mg/kg, po after 6 hrs; assay type: organism-based; set-up: dose 30 mg/kg, route oral; conditions: in vivo
Summary of the method: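 Male SD rats, fasted, single oral dose. Liver was biopsied 6 h postdose, snap frozen, homogenised in 150 mM KCl and centrifuged. Protein-normalised supernatants were assayed for TAT activity, read as OD at 340 nm. Values are given as % of TAT activity in prednisolone-treated (30 mg/kg) rats.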

Rattus norvegicus [4] = assay: Antiinflammatory activity in po dosed carrageenan-induced paw edema Sprague-Dawley rat model assessed as inhibition of hind paw swelling after 5 hrs post carrageenan challenge; assay type: functional; summary of the method: as §2
Rattus norvegicus [5] = assay: Toxicity in Sprague-Dawley rat assessed as increase in serum glucose level at 30 mg/kg, po after 6 hrs; assay type: organism-based; set-up: dose 30 mg/kg, route oral; conditions: in vivo
Summary of the method: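 Male SD rats, fasted overnight plus up to 6 h, were given a single oral dose in a biologically acceptable medium. At 6 h they were euthanised with CO2, and blood was taken by intracardiac puncture. Serum glucose was measured by the hexokinase method on an automated chemistry analyzer.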

Ki (Progesterone receptor) [nM]	EC50 [1] [nM]	Ki (Estrogen receptor) [nM]	Ki (Androgen receptor) [nM]	SMILES	inhibition (INH) (Rattus norvegicus [2]; 30 mg/kg) [%]	inhibition in vivo at 30 mg/kg (Rattus norvegicus [2]; Rattus norvegicus, Sprague-Dawley, po, 5 h) [%]	Activity (Rattus norvegicus [3])	ED50 (Rattus norvegicus [4]) [mg/kg]	Activity (Rattus norvegicus [5])
55	> 5000	> 50000	993	CC(C)(C(=O)Nc1nncs1)[C@@H](c1ccccc1)c1ccc(O)c(F)c1					
	2	> 5000		C[C@]12C=CC(=O)C=C1CC[C@@H]1[C@@H]2[C@@H](O)C[C@@]2(C)[C@H]1CC[C@]2(O)C(=O)CO [PREDNISOLONE]	42	57	Toxic	19	Toxic

From ChEMBL document CHEMBL1799968, “Dimethyl-diphenyl-propanamide derivatives as nonsteroidal dissociated glucocorticoid receptor agonists” (J Med Chem, 2010)
